High-throughput results: PubChem BioAssay, several laboratories
An excerpt weighted towards active compounds, which were near 1.8% of everything screened.
AI-2 QS modul: Vibrio harveyi AI-2 quorum sensing modulators, primary screen, JMH597 strain, luminescence/OD600 ratio. Vibrio harveyi JMH597 AI-2 luminescence/OD600 ratio, 9 h; active compounds read low; strain lacks LuxN and CqsS sensors; 0 = neutral-control median. activity change, % at 7.5 µM. 0.4% of 300,000 active. AID 2094, 2009; in the data active = activity change below about -75%, passing the limit was not always enough;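 note: luminescence divided by OD600 gain over 9 h not by final OD600 alone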
NTR1 ag: agonists of human NTR1, primary screen, imaging, U2OS cells, beta-arrestin-GFP, high content; Neurotensin receptor type 1 (Homo sapiens), P30989; NTR1-U2OS beta-arrestin-GFP spot imaging, agonist mode; activation, % at 20 µM; 0.17% of 330,000 active; AID 493036, 2011;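 active = activation at or above 40% of the spot to cytoplasm intensity ratio, with at least 20 cells analyzed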;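 note: 0% = DMSO without peptide and 100% = 100 nM NTR1 peptide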
MC4R ag barr: MC4R agonists recruiting beta-arrestin, primary screen, cell-based, luminescence, agonist arm of biased-ligand search; Melanocortin receptor 4 (Homo sapiens), P32245; U2OS MC4R beta-arrestin complementation; percent of melanotan II response, DMSO zero; activation, % at 8.9 µM; 0.98% of 360,000 active; AID 540308, 2011;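 active = activation above a per-plate cutoff, the mean activation of sample wells on that plate plus 3 SD, cut at about 8% in these data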
Target sequence (P32245 whole entry, looked up): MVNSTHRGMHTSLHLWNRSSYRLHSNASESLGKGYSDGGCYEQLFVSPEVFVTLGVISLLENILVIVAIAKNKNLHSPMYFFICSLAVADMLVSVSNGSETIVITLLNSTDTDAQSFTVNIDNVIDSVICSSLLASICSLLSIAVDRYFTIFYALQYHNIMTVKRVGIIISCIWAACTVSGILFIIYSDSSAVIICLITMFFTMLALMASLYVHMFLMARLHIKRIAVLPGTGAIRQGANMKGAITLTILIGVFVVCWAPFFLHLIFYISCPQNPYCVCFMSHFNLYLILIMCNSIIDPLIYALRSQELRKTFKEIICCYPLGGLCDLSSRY
MC4R antagonist: MC4R antagonists of cAMP signaling, primary screen, cell-based, TR-FRET, antagonist arm of biased-ligand search; MC4R-expressing cells, MTII-stimulated cAMP, LANCE TR-FRET; AID 540295, 2011; Melanocortin receptor 4 (Homo sapiens), P32245; 0.48% of 360,000 active; inhibition, % at 6.5 µM;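 active = inhibition above its plate's cutoff, the mean of tested wells on that plate plus 3 SD, cut at about 29% in these data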;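 note: 0% = Melanotan II alone and 100% = Melanotan II plus saturating MCL0020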
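material = U2OS cells stably expressing human melanocortin 4 receptor (MC4R) | also added = Melanotan II challenge | dosing = single nominal compound dose of 6.5 µM | detection = TR-FRET with Eu-cAMP and labeled anti-cAMP, 671 nm | replication = singlicate | timing = compound 30 min, challenge 1 h, detection 1 h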
* = called active by the depositor.

What do the screens show for `CC1OC(OC2CC(O)C3(CO)C4C(O)CC5(C)C(C6=CC(=O)OC6)CCC5(O)C4CCC3(O)C2)C(O)C(O)C1O` (stereo unspecified)?
MC4R ag barr: 16.1*; MC4R antagonist: 13.1

Results for COC(=O)C1=C(c2ccc(C(C)=O)cc2)C[C@@H]2CC[C@H]1N2C(=O)NCc1ccc2c(c1)OCO2 ?
NTR1 ag: 0.3; MC4R ag barr: 0.4; MC4R antagonist: 8.9

Results for COC(=O)C1C(O)C(C)C(O)C(C)/C=C\C=C(/C)C(=O)Nc2c(C)c(OC(C)=O)c3c(c2O)C(=O)C(C)=C2OCOC(=C23)/C(C)=C/C(C)(O)C(O)C(C)C1O (stereo unspecified) ?
AI-2 QS modul: -149.5*; NTR1 ag: -0.5; MC4R ag barr: -0.7; MC4R antagonist: -0.3

Results for COC(=O)C1=C(c2ccc(Cl)c(C(F)(F)F)c2)C[C@@H]2CC[C@H]1N2C(=O)NCCOc1ccccc1Cl ?
NTR1 ag: 4.4; MC4R ag barr: 2.9; MC4R antagonist: 5.1

What do the screens show for `CCC1(c2cccc(O)c2)CCCCN(C)C1` (stereo unspecified)?
NTR1 ag: 0.0; MC4R ag barr: 0.0; MC4R antagonist: -0.7

How did Cc1ccccc1C(=O)N1Cc2cnnn2-c2ccccc2C1C#N (stereo unspecified) do in these assays?
MC4R ag barr: 2.3; MC4R antagonist: 4.5

How did CN(C)[C@@H]1C(=O)C(C(N)=O)=C(O)[C@@]2(O)C(=O)C3=C(O)c4c(O)ccc(Cl)c4[C@@](C)(O)[C@H]3C[C@@H]12 do in these assays?
AI-2 QS modul: -111.0*; MC4R ag barr: 0.6; MC4R antagonist: 3.1

What do the screens show for `COC(=O)C1=COC(C)C2CN3CCc4c([nH]c5cc(OC)ccc45)C3CC12` (stereo unspecified)?
MC4R ag barr: 2.9; MC4R antagonist: 3.0

Results for O=C(Cc1ccccc1)OCC(=O)c1ccc(F)cc1 ?
NTR1 ag: 0.1; MC4R ag barr: -1.5; MC4R antagonist: 6.4

Results for Nc1nonc1C(=O)N/N=C/c1ccc([N+](=O)[O-])o1 ?
AI-2 QS modul: -83.9*; NTR1 ag: 1.4; MC4R ag barr: -1.6; MC4R antagonist: -8.9

What do the screens show for `COc1cc(/C=C(/C)[N+](=O)[O-])ccc1OCc1ccccc1Cl`?
AI-2 QS modul: 27.4; NTR1 ag: 38.9; MC4R ag barr: -5.5; MC4R antagonist: 32.1*

Results for COC(=O)C1=C(c2cc3ccccc3s2)C[C@@H]2CC[C@H]1N2C(=O)N1CCCC1 ?
AI-2 QS modul: 1.4; NTR1 ag: -6.1; MC4R ag barr: -1.5; MC4R antagonist: -3.5

What do the screens show for `COc1cc(OC)c(OC)cc1/C=C1/C(=O)NC(=O)N(Cc2ccccc2)C1=O`?
AI-2 QS modul: 21.1; NTR1 ag: 10.4; MC4R ag barr: 0.7; MC4R antagonist: 9.0

Results for CC(C)CC(=O)NC(Oc1ccc(Cl)cc1)C(Cl)(Cl)Cl (stereo unspecified) ?
AI-2 QS modul: 0.5; NTR1 ag: 1.1; MC4R ag barr: 8.5*; MC4R antagonist: 11.8

Results for C[C@@H]1O[C@@H](O[C@@H]2C=C3CC[C@@H]4C(CC[C@]5(C)[C@@H](c6ccc(=O)oc6)CC[C@]45O)[C@@]3(C)CC2)[C@H](O)[C@H](O)[C@H]1O (stereo partly specified) ?
NTR1 ag: -1.3; MC4R ag barr: 37.7*; MC4R antagonist: 10.7

Results for CN(C)c1ccc(C(=O)N/N=C/C23CC[C@@H](O)CC2(O)CC[C@@H]2[C@@H]3CCC3(C)C(C4=CC(=O)OC4)CCC23O)cc1 (stereo partly specified) ?
AI-2 QS modul: 1.8; NTR1 ag: -1.7; MC4R ag barr: 13.8*; MC4R antagonist: -7.0
